ChEMBL document CHEMBL1125068, “Structure-based, C2 symmetric inhibitors of HIV protease” (J Med Chem, 1990)

What was measured:
[1] = target: T1, Human immunodeficiency virus type 1 protease (Human immunodeficiency virus 1, UniProt Q72874); test: Inhibitory activity against recombinant HIV-1 Protease
[2] = tested on: MT4; test: In vitro inhibitory activity against HIV-1 in MT-4 cells; assay type: functional, cell-based; conditions: Homo sapiens
Summary of the method: (§1)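 MT4 cells (1 × 10⁴) were infected with 10 TCID₅₀ HIV-1 3B for 2 h, washed, and grown at 37 °C in inhibitor-containing medium. Viral cytopathic effect and compound toxicity were both scored on day 5 by MTT uptake. IC₅₀ and TC₅₀ came from this read-out.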

[3] = tested on: H9; test: In vitro inhibitory cytopathic effect against HIV-1 in H9 cells; assay type: functional; conditions: Homo sapiens, H9, read-out: TC50
[4] = tested on: H9; test: In vitro inhibitory activity against HIV-1 in H9 cells; assay type: functional, cell-based; conditions: Homo sapiens
Summary of the method: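 H9 cells (2 × 10⁴) were infected with 100 TCID₅₀ HIV-1 3B for 2 h, washed, then cultured at 37 °C with inhibitor. Viral replication was read as p24 antigen by ELISA on days 7 and 10, and IC₅₀ was taken from the dose-response. Viability of uninfected cultures was checked by trypan blue exclusion.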

[5] = tested on: MT4; test: In vitro inhibitory cytopathic effect against HIV-1 in MT-4 cells; assay type: functional; conditions: Homo sapiens, MT4, read-out: TC50; summary of the method: as §1
[6] = target: T1, Human immunodeficiency virus type 1 protease; test: Inhibitory activity against recombinant HIV-1 protease.

**Q.** `CC[C@H](C)[C@H](NC(=O)OCc1ccccc1)C(=O)N[C@@H](Cc1ccccc1)C(O)[C@H](Cc1ccccc1)NC(=O)[C@H](NC(=O)OCc1ccccc1)[C@@H](C)CC` (some centres undefined) was tested. Which IC50 [1] did it give?
**A.** 4.9 nM

**Q.** How did the IC50 [1] turn out when `CC(C)(C)OC(=O)N[C@@H](Cc1ccccc1)[C@H](O)[C@H](O)[C@H](Cc1ccccc1)NC(=O)OC(C)(C)C` was run?
**A.** 12 nM

**Q.** Which results are given for `CC(C)[C@H](NC(=O)OCc1ccccc1)C(=O)N[C@@H](Cc1ccccc1)[C@@H](O)[C@H](O)[C@H](Cc1ccccc1)NC(=O)[C@H](NC(=O)OCc1ccccc1)C(C)C`?
**A.** IC50 [2]: 80 nM; IC50 [1]: 0.22 nM; CC50 [3]: 10000 nM; IC50 [4]: 20 nM; CC50 [5]: > 100000 nM

**Q.** With `CC(=O)N[C@H](C(=O)N[C@H](C(=O)N[C@@H](Cc1ccccc1)C(O)[C@H](Cc1ccccc1)NC(=O)[C@H](NC(=O)[C@H](NC(C)=O)C(C)C)C(C)C)C(C)C)C(C)C` (some centres undefined) as the molecule, how does the IC50 [1] read?
**A.** 10 nM

**Q.** Which IC50 [1] does the source give for `CC(C)C[C@H](NC(=O)OCc1ccccc1)C(=O)N[C@@H](Cc1ccccc1)C(O)[C@H](Cc1ccccc1)NC(=O)[C@@H](CC(C)C)NC(=O)OCc1ccccc1` (some centres undefined) here?
**A.** > 100 nM

**Q.** For `CC(=O)N[C@H](C(=O)N[C@@H](Cc1ccccc1)C(O)[C@H](Cc1ccccc1)NC(=O)[C@@H](NC(C)=O)C(C)C)C(C)C`, which IC50 [1] is on record?
**A.** 12 nM

**Q.** With `CC(C)(C)OC(=O)N[C@@H](Cc1ccccc1)[C@@H](O)[C@H](O)[C@H](Cc1ccccc1)NC(=O)OC(C)(C)C` as the molecule, how does the IC50 [1] read?
**A.** 40 nM

**Q.** For `CC(C)[C@H](NC(=O)OCc1ccccc1)C(=O)N[C@@H](Cc1ccccc1)[C@@H](O)[C@H](Cc1ccccc1)NC(=O)[C@H](NC(=O)OCc1ccccc1)C(C)C`, which IC50 [1] is on record?
**A.** 3 nM

**Q.** For `CC(C)[C@H](NC(=O)OCc1ccccc1)C(=O)N[C@@H](Cc1ccccc1)[C@@H](O)[C@@H](O)[C@H](Cc1ccccc1)NC(=O)[C@H](NC(=O)OCc1ccccc1)C(C)C`, which IC50 [2] is on record?
**A.** 16 nM

**Q.** What about the IC50 [6] of the same molecule?
**A.** 0.22 nM

**Q.** What about the CC50 [3] of the same molecule?
**A.** 60000 nM

**Q.** And the IC50 [4]?
**A.** 20 nM

**Q.** And the CC50 [5]?
**A.** > 100000 nM

**Q.** How did the IC50 [2] turn out when `CC(C)[C@H](NC(=O)OCc1ccccc1)C(=O)N[C@@H](Cc1ccccc1)[C@H](O)[C@@H](O)[C@H](Cc1ccccc1)NC(=O)[C@H](NC(=O)OCc1ccccc1)C(C)C` was run?
**A.** 150 nM

**Q.** What about the IC50 [6] of the same molecule?
**A.** 0.38 nM

**Q.** And the CC50 [3]?
**A.** > 100000 nM

**Q.** And the IC50 [4]?
**A.** 60 nM

**Q.** What about the CC50 [5] of the same molecule?
**A.** > 100000 nM

**Q.** Which IC50 [1] does the source give for `CC(C)(C)OC(=O)N[C@@H](Cc1ccccc1)[C@H](O)[C@@H](O)[C@H](Cc1ccccc1)NC(=O)OC(C)(C)C` here?
**A.** 280 nM

**Q.** How did the IC50 [1] turn out when `CC(=O)N[C@@H](Cc1ccccc1)C(O)[C@H](Cc1ccccc1)NC(C)=O` was run?
**A.** > 10000 nM
